# ChEMBL document CHEMBL3351752, “Discovery and in vivo evaluation of alcohol-containing benzothiazoles as potent dual-targeting bacterial DNA supercoiling inhibitors” (Bioorg Med Chem Lett, 2014)
# The source made the active and inactive calls. The rule behind the calls is not given here.
# Experiments:
# Staphylococcus aureus [1] = experiment: Antimicrobial activity against Staphylococcus aureus ATCC 19636 infected in neutropenic mouse assessed as reduction in colony forming units at 30 mg/kg, iv administered as single dose measured 24 hrs post infection relative to control; assay type: functional, organism-based; set-up: dose 30 mg/kg
# Staphylococcus aureus [2] = experiment: Antimicrobial activity against Staphylococcus aureus ATCC 19636 infected in neutropenic mouse assessed as reduction in colony forming units at 25 mg/kg, iv administered as single dose measured 24 hrs post infection relative to control; assay type: functional, organism-based; set-up: dose 25 mg/kg
# Staphylococcus aureus [3] = experiment: Antimicrobial activity against methicillin-sensitive Staphylococcus aureus infected in neutropenic mouse assessed as log reduction in colony forming units at 100 mg/kg, iv administered at 2, 4 and 6 hrs post-inoculation measured 24 hrs post infection relative to control; assay type: functional
# Staphylococcus aureus [4] = experiment: Antibacterial activity against Staphylococcus aureus ATCC 29213 assessed as growth inhibition; assay type: functional
# Staphylococcus aureus [5] = experiment: Antimicrobial activity against methicillin-sensitive Staphylococcus aureus infected in neutropenic mouse assessed as reduction in colony forming units administered iv at 2, 4 and 6 hrs post-inoculation measured 24 hrs post infection relative to control; assay type: functional, organism-based
# Staphylococcus aureus [6] = experiment: Antimicrobial activity against methicillin-sensitive Staphylococcus aureus infected in neutropenic mouse assessed as log reduction in colony forming units at 30 mg/kg, iv administered at 2, 4 and 6 hrs post-inoculation measured 24 hrs post infection relative to control; assay type: functional
# Staphylococcus aureus [7] = experiment: Antimicrobial activity against methicillin-sensitive Staphylococcus aureus infected in neutropenic mouse assessed as log reduction in colony forming units at 30 mg/kg, iv administered as single dose measured 24 hrs post infection relative to control; assay type: functional, organism-based; set-up: dose 30 mg/kg
# Outline: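 Thigh infection in neutropenic female CD-1 mice (18–22 g), made neutropenic with ip cyclophosphamide (150 mg/kg day −4, 100 mg/kg day −1). Thighs inoculated with about 2 × 10^5 CFU of MSSA S. aureus ATCC 19636 from fresh overnight culture. Single iv dose at 30 mg/kg. Thighs harvested at 24 h, homogenized in saline on ice, serial dilutions plated on charcoal plates, colonies counted; log CFU reduction taken versus matched controls.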
# Streptococcus pyogenes [8] = experiment: Antibacterial activity against Streptococcus pyogenes 51339 assessed as growth inhibition; assay type: functional
# Haemophilus influenzae = experiment: Antibacterial activity against Haemophilus influenzae 49247 assessed as growth inhibition; assay type: functional
# Staphylococcus aureus [9] = experiment: Antibacterial activity against Staphylococcus aureus ATCC 29213 assessed as growth inhibition in presence of 50% horse serum; assay type: functional
# Staphylococcus aureus [10] = experiment: Inhibition of Staphylococcus aureus DNA gyrase ATPase subunit GyrA2/GyrB2 after 60 mins by malachite green staining assay
# [11] = Fraction unbound in mouse plasma by ultracentrifugation; assay type: ADME, cell-free
# Outline: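 Compound at 10 µM (1% DMSO) was equilibrated in neat plasma at 37 °C for 60 min. Duplicate aliquots were ultracentrifuged at 250,000g for 4.2 h at 37 °C. Free compound in the plasma-water supernatant was compared with uncentrifuged samples incubated alike. Uncentrifuged samples kept at 20 °C checked degradation, and diltiazem served as stability control. Analysis was by LCMS.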
# Staphylococcus aureus [12] = experiment: Antimicrobial activity against Staphylococcus aureus harboring GyrB T173N mutant assessed as growth inhibition; assay type: functional
# Streptococcus pyogenes [13] = experiment: Antimicrobial activity against Streptococcus pyogenes harboring ParE A53S mutant assessed as growth inhibition; assay type: functional
# Staphylococcus aureus [14] = experiment: Ratio of MIC for Staphylococcus aureus ATCC 29213 assessed as growth inhibition in presence of 50% horse serum to MIC for Staphylococcus aureus ATCC 29213 assessed as growth inhibition; assay type: functional
# Staphylococcus aureus [15] = experiment: Antimicrobial activity against Staphylococcus aureus ATCC 19636 infected in neutropenic mouse assessed as reduction in colony forming units at 100 mg/kg, po administered as single dose measured 24 hrs post infection relative to control; assay type: functional, organism-based; set-up: dose 100 mg/kg
Structure (SMILES),MIC (Staphylococcus aureus [4]) [µg/mL],MIC (Streptococcus pyogenes [8]) [µg/mL],MIC (Haemophilus influenzae) [µg/mL],MIC (Staphylococcus aureus [9]) [µg/mL],inhibitory concentration (Staphylococcus aureus [10]) [µg/mL],fraction unbound [11],also measured
CO[C@@H]1[C@@H](OC(N)=O)[C@@H](O)[C@H](Oc2ccc3c(O)c(NC(=O)c4ccc(O)c(CC=C(C)C)c4)c(=O)oc3c2C)OC1(C)C,–,–,–,–,–,–,Activity (Staphylococcus aureus [1]): Active
CC(=O)NC[C@H]1CN(c2ccc(N3CCOCC3)c(F)c2)C(=O)O1,–,–,–,–,–,–,Activity (Staphylococcus aureus [2]): Active
CCNC(=O)Nc1nc2cc(-c3cnc(N4CCC(CC)(C(=O)O)CC4)nc3)cc(/C=N/OC)c2s1,0.12,–,–,–,–,–,FC (Staphylococcus aureus [3]): 4; Activity (Staphylococcus aureus [5]): Dose-dependent effect; FC (Staphylococcus aureus [6]): <3
CN[C@H](CC(C)C)C(=O)N[C@H]1C(=O)N[C@@H](CC(N)=O)C(=O)N[C@H]2C(=O)N[C@H]3C(=O)N[C@H](C(=O)N[C@H](C(=O)O)c4cc(O)cc(O)c4-c4cc3ccc4O)[C@H](O)c3ccc(c(Cl)c3)Oc3cc2cc(c3O[C@@H]2O[C@H](CO)[C@@H](O)[C@H](O)[C@H]2O[C@H]2C[C@](C)(N)[C@H](O)[C@H](C)O2)Oc2ccc(cc2Cl)[C@H]1O,–,–,–,–,–,–,Activity (Staphylococcus aureus [7]): Active
CCNC(=O)Nc1nc2cc(-c3cnc(C(C)(C)O)nc3)cc(-c3cc(CNC4CC4)ccn3)c2s1,0.12,0.12,2,0.25,0.006,0.056,–
CCNC(=O)Nc1nc2cc(-c3cnc(CO)nc3)cc(-c3ccccn3)c2s1,0.03,0.06,0.25,0.06,–,–,MIC (Staphylococcus aureus [12]): 0.25 µg/mL; MIC (Streptococcus pyogenes [13]): 0.5 µg/mL; Ratio (Staphylococcus aureus [14]): 2
CCNC(=O)Nc1nc2cc(-c3cnc(C(C)(C)O)nc3)cc(-c3cc(CN4CC(C)(O)C4)ccn3)c2s1,0.5,0.12,4,0.5,0.011,0.223,–
CCNC(=O)Nc1nc2cc(-c3cnc(N4CCC(CC)(C(=O)O)CC4)nc3)cc(-c3ccccn3)c2s1,0.06,0.06,4,4,–,–,FC (Staphylococcus aureus [3]): 4; MIC (Staphylococcus aureus [12]): 0.25 µg/mL; MIC (Streptococcus pyogenes [13]): 0.5 µg/mL; Ratio (Staphylococcus aureus [14]): 64; Activity (Staphylococcus aureus [5]): Dose-dependent effect; FC (Staphylococcus aureus [6]): <3
CCNC(=O)Nc1nc2cc(-c3cnc(C(C)(C)O)nc3)cc(-c3cc(CN4CC[C@@H](F)C4)ccn3)c2s1,0.06,0.06,1,0.25,0.005,0.063,–
CCNC(=O)Nc1nc2cc(-c3cnc(C(C)(C)O)nc3)cc(-c3cc(CN4CCC(F)(F)C4)ccn3)c2s1,0.06,0.03,> 16,0.25,0.007,0.041,–
CCNC(=O)Nc1nc2cc(-c3cnc(C(C)(C)O)nc3)cc(-c3ccccn3)c2s1,0.06,0.12,1,0.25,0.006,0.051,MIC (Staphylococcus aureus [12]): 0.25 µg/mL; MIC (Streptococcus pyogenes [13]): 1 µg/mL; Ratio (Staphylococcus aureus [14]): 4; Activity (Staphylococcus aureus [1]): Active; Activity (Staphylococcus aureus [15]): Active
CCNC(=O)Nc1nc2cc(-c3cnc(C(C)(C)O)nc3)cc(-c3cc(CN4CCCC4)ccn3)c2s1,0.5,0.5,4,0.5,0.012,0.067,–
CCNC(=O)Nc1nc2cc(-c3cnc(C(C)(C)O)nc3)cc(-c3cc(CN4CC[C@@H](O)C4)ccn3)c2s1,0.5,0.25,4,0.5,0.007,0.194,–
CCNC(=O)Nc1nc2cc(-c3cnc(C(C)O)nc3)cc(-c3ccccn3)c2s1 (stereo not drawn),0.03,0.06,0.5,0.12,–,–,MIC (Staphylococcus aureus [12]): 0.25 µg/mL; MIC (Streptococcus pyogenes [13]): 1 µg/mL; Ratio (Staphylococcus aureus [14]): 4
